According to ChEMBL document CHEMBL3244281, “Antiviral activity of some beta-diketones. 3. Aryl bis(beta-diketones). Antiherpetic activity” (1978):
≈ marks a conversion by molar mass, not a printed value. Calls of active or inactive are those of the source. The rule behind the calls is not given here.

Columns and labels:
Human alphaherpesvirus 1 [1] = assay: Antiviral activity against HSV1 Sheely infected in monkey BSC-1 cells assessed as reduction of plaque formation at 3 ug/ml after 4 days using crystal violet staining relative to control; type: functional; conditions: Human alphaherpesvirus 1, Sheely, BSC-1, in Primates, 96 h
Outline: (§1)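 BSC-1 monolayers, 4 days old and confluent, were infected with 20-60 PFU in MEM + 2% FCS. They were overlaid with agar (1% ionagar + 2× M-199 + 5% FCS) containing compound, four flasks per condition. Uninfected monolayers with compound served as controls. Flasks were incubated inverted at 37 °C for 4 days, formalin-fixed overnight at 4 °C and crystal violet-stained. Mean plaque count gave % reduction versus infected untreated cultures.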

Human alphaherpesvirus 1 [2] = assay: Antiherpetic activity against HSV1 AA infected in guinea pig skin assessed as reduction of scab formation at 2% administered 24 hrs after infection as vanishing cream base daily 5 times for 4 days; type: functional, organism-based
Outline: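 Guinea pigs had HSV-1 applied to shaved, epilated flanks: 0.1 mL tissue-culture virus (titer 10^6.25 TCID50) driven in by multiple vaccination-gun punctures. A 2% vanishing-cream preparation was applied topically from 24 h postinfection, five times daily for 4 days. Placebo-treated animals served as controls. Two scorers rated vesicles and followed lesions and scabbing to day 7.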

Human alphaherpesvirus 1 [3] = assay: Antiviral activity against HSV1; type: functional
Human alphaherpesvirus 2 [4] = assay: Antiviral activity against HSV2 Curtis infected in monkey BSC-1 cells assessed as reduction of plaque formation at 3 ug/ml after 4 days using crystal violet staining relative to control; type: functional; conditions: Human alphaherpesvirus 2, Curtis, BSC-1, 96 h; outline: as §1
Human alphaherpesvirus 2 [5] = assay: Antiviral activity against HSV2 Curtis infected in monkey BSC-1 cells assessed as reduction of plaque formation at 4 ug/ml after 4 days using crystal violet staining relative to control; type: functional; conditions: Human alphaherpesvirus 2, Curtis, BSC-1, in Primates, 96 h; outline: as §1
Human alphaherpesvirus 2 [6] = assay: Antiviral activity against HSV2 Curtis infected in monkey BSC-1 cells assessed as reduction of plaque formation at 2 ug/ml after 4 days using crystal violet staining relative to control; type: functional; conditions: Human alphaherpesvirus 2, Curtis, BSC-1, in Primates, 96 h; outline: as §1
Human alphaherpesvirus 1 [7] = assay: Antiviral activity against HSV1 Sheely infected in monkey BSC-1 cells assessed as reduction of plaque formation at 2 ug/ml after 4 days using crystal violet staining relative to control; type: functional; conditions: Human alphaherpesvirus 1, Sheely, BSC-1, in Primates, 96 h; outline: as §1
Human alphaherpesvirus 1 [8] = assay: Antiviral activity against HSV1 Sheely infected in monkey BSC-1 cells assessed as reduction of plaque formation at 4 ug/ml after 4 days using crystal violet staining relative to control; type: functional; conditions: Human alphaherpesvirus 1, Sheely, BSC-1, in Primates, 96 h; outline: as §1
Human alphaherpesvirus 2 [9] = assay: Antiviral activity against HSV2

SMILES | MIC (Human alphaherpesvirus 1 [3]) | MIC (Human alphaherpesvirus 2 [9]) | also measured
CCC(=O)C(CCCCCCOc1ccc(OCCCCCCC(C(=O)CC)C(=O)CC)cc1)C(=O)CC | 6 µg/mL (≈ 11.3 µM) |  | inhibition at 3 µg/mL (Human alphaherpesvirus 1 [1]): 43%; Activity (Human alphaherpesvirus 1 [2]): Active; inhibition at 3 µg/mL (Human alphaherpesvirus 2 [4]): 59%; inhibition at 4 µg/mL (Human alphaherpesvirus 2 [5]): 93%; inhibition at 2 µg/mL (Human alphaherpesvirus 2 [6]): 18%; inhibition at 2 µg/mL (Human alphaherpesvirus 1 [7]): 21%; inhibition at 4 µg/mL (Human alphaherpesvirus 1 [8]): 89%
CCC(=O)C(CCCCCCOc1cc(Cl)c(OCCCCCCC(C(=O)CC)C(=O)CC)cc1Cl)C(=O)CC | 6 µg/mL (≈ 10 µM) |  | 
CCC(=O)C(CCCCCCOc1ccc(OCCCCCCC(C(=O)CC)C(=O)CC)c(C)c1)C(=O)CC | 25 µg/mL (≈ 45.9 µM) |  | 
CCC(=O)C(CCCCOc1ccc(OCCCC(C(=O)CC)C(=O)CC)cc1)C(=O)CC |  | inactive | 
CCC(=O)C(CCCCCCCCOc1ccc(OCCCCCCCCC(C(=O)CC)C(=O)CC)cc1)C(=O)CC |  | inactive | 
CCC(=O)C(CCCOc1ccc(OCCCC(C(=O)CC)C(=O)CC)cc1)C(=O)CC |  | inactive | 
CCC(=O)C(CCCCCCOc1cccc(OCCCCCCC(C(=O)CC)C(=O)CC)c1)C(=O)CC | 12 µg/mL (≈ 22.6 µM) |  | 
CCC(=O)C(CCCCCOc1ccc(OCCCCC(C(=O)CC)C(=O)CC)cc1)C(=O)CC |  | inactive | 
CCC(=O)C(CCCCOc1ccc(OCCCCC(C(=O)CC)C(=O)CC)cc1)C(=O)CC | 3 µg/mL (≈ 6.32 µM) |  | 
CCC(=O)C(CCCCCCOc1ccc(OCCCCCCC(C(=O)CC)C(=O)CC)c(Cl)c1)C(=O)CC | 6 µg/mL (≈ 10.6 µM) |  | 
CCC(=O)C(CCCCCCCOc1ccc(OCCCCCCCC(C(=O)CC)C(=O)CC)cc1)C(=O)CC | 25 µg/mL (≈ 44.7 µM) |  | 
CCC(=O)C(CCCCCOc1ccc(OCCCCCC(C(=O)CC)C(=O)CC)cc1)C(=O)CC | 3 µg/mL (≈ 5.97 µM) |  | 
